From ChEMBL document CHEMBL1138155, “A lactosylated steroid contributes in vivo therapeutic benefits in experimental models of mouse lymphoma and human glioblastoma” (J Med Chem, 2006)

How the values were obtained:
[1] = tested on: PC-3; experiment: Antimigratory activity against human PC3 prostate cancer cell line at 100 nM after 12h; type: functional; conditions: PC-3, 12 h
How it was run: (§1)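 Computer-assisted videomicroscopy tracking of living cultured cells, one image every 4 min over 24 h; migration scored as maximum relative distance from origin (MRDO) per cell, read at 12 or 22 h with compound at 100 nM or without (control). Control normalized to 0%. Triplicate analyses, 121–184 cells per condition; mean ± standard error.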

[2] = tested on: Mus musculus; experiment: Toxicity in mice at 160 mg/kg, ip 28 days post dose; type: organism-based; design: dose 160 mg/kg, route intraperitoneal; conditions: in vivo, 672 h
How it was run: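 Healthy, non-tumor-grafted mice received a single acute ip dose of 160 mg/kg. Body weight and survival were recorded over at least 28 days after dosing to detect toxic effects.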

[3] = tested on: A549; experiment: Antimigratory activity against human A549 NSCLC cell line at 100 nM after 12h; type: functional; conditions: A549, 12 h; how it was run: as §1
[4] = tested on: MCF7; experiment: Cytotoxicity against human MCF7 breast cancer cell line; type: functional, cell-based
How it was run: (§2)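 Colorimetric MTT assay on cultured human cancer cells after 3 days of continuous drug exposure. IC50 is the concentration that reduces overall cell-population growth by 50% relative to untreated cells.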

[5] = tested on: U373 MG; experiment: Antimigratory activity against human U373 glioblastoma cell line at 100 nM after 12h; type: functional, U-373MG ATCC; how it was run: as §1
[6] = tested on: A549; experiment: Antimigratory activity against human A549 NSCLC cell line at 100 nM after 22h; type: functional; conditions: A549, 22 h; how it was run: as §1
[7] = tested on: Hs 683; experiment: Cytotoxicity against human Hs683 cancer cell line; type: functional, cell-based; how it was run: as §2
[8] = tested on: PC-3; experiment: Antimigratory activity against human PC3 prostate cancer cell line at 100 nM after 22h; type: functional; conditions: PC-3, 22 h; how it was run: as §1
[9] = tested on: PC-3; experiment: Cytotoxicity against human PC3 prostate cancer cell line; type: functional, cell-based; how it was run: as §2
[10] = tested on: HCT-15; experiment: Cytotoxicity against human HCT15 colon cancer cell line; type: functional, cell-based; how it was run: as §2
[11] = tested on: A549; experiment: Cytotoxicity against human A549 NSCLC cell line; type: functional, cell-based; how it was run: as §2
[12] = tested on: U373 MG; experiment: Antimigratory activity against human U373 glioblastoma cell line at 100nM after 22h; type: functional, U-373MG ATCC; how it was run: as §1
[13] = tested on: U373 MG; experiment: Cytotoxicity against human U373 glioblastoma cell line; type: functional, cell-based, U-373MG ATCC; how it was run: as §2

Compound	inhibition at 0.1 µM [1]	Activity [2]	inhibition at 0.1 µM [3]	IC50 [4]	inhibition at 0.1 µM [5]	inhibition at 0.1 µM [6]	IC50 [7]	inhibition at 0.1 µM [8]	IC50 [9]	IC50 [10]	IC50 [11]	inhibition at 0.1 µM [12]	IC50 [13]
COc1ccc(OC)c([C@@H]2C[C@H]3[C@@H]4CC=C5C[C@@H](O[C@H]6O[C@@H](C)[C@@H](O)[C@@H](O)[C@@H]6O)CC[C@]5(C)[C@H]4CC[C@]3(C)[C@H]2[C@H](C)O[C@H]2O[C@@H](C)[C@@H](O)[C@@H](O)[C@@H]2O)c1	-41%	Non-toxic	-6%	> 10 µM	-4%	-4%	> 10 µM	-45%	> 10 µM	> 10 µM	> 10 µM	-4%	> 10 µM
COc1ccc(OC)c([C@@H]2C[C@H]3[C@@H]4CC=C5C[C@@H](O[C@@H]6O[C@H](CO)[C@@H](O)[C@H](O)[C@H]6NC(C)=O)CC[C@]5(C)[C@H]4CC[C@]3(C)[C@H]2C(C)=O)c1	11%	Non-toxic	-39%	> 10 µM	-17%	-39%	> 10 µM	12%	> 10 µM	> 10 µM	> 10 µM	-3%	> 10 µM
COc1ccc(OC)c([C@@H]2C[C@H]3[C@@H]4CC=C5C[C@@H](O[C@@H]6O[C@H](CO)[C@H](O)[C@H](O)[C@H]6O)CC[C@]5(C)[C@H]4CC[C@]3(C)[C@H]2C(C)=O)c1	7%	Non-toxic	2%	> 10 µM	8%	4%	> 10 µM	-8%	> 10 µM	> 10 µM	> 10 µM	1%	> 10 µM
COc1ccc(OC)c([C@@H]2C[C@H]3[C@@H]4CC=C5C[C@@H](O[C@@H]6O[C@H](CO)[C@@H](O[C@@H]7O[C@H](CO)[C@@H](O)[C@H](O)[C@H]7O)[C@H](O)[C@H]6O)CC[C@]5(C)[C@H]4CC[C@]3(C)[C@H]2C(C)=O)c1	13%	Non-toxic	-30%	> 10 µM	8%	-34%	> 10 µM	-7%	> 10 µM	> 10 µM	> 10 µM	-9%	> 10 µM
COc1ccc(OC)c([C@@H]2C[C@H]3[C@@H]4CC=C5C[C@@H](O[C@H]6O[C@H](CO[C@@H]7O[C@H](CO)[C@@H](O)[C@H](O)[C@H]7O)[C@@H](O)[C@H](O)[C@H]6O)CC[C@]5(C)[C@H]4CC[C@]3(C)[C@H]2C(C)=O)c1	11%	Non-toxic	0%	> 10 µM	0%	-4%	> 10 µM	-1%	> 10 µM	> 10 µM	> 10 µM	-1%	> 10 µM
COc1ccc(OC)c([C@@H]2C[C@H]3[C@@H]4CC=C5C[C@@H](O[C@@H]6O[C@H](CO[C@H]7O[C@H](CO)[C@@H](O)[C@H](O)[C@H]7O)[C@@H](O)[C@H](O)[C@H]6O)CC[C@]5(C)[C@H]4CC[C@]3(C)[C@H]2C(C)=O)c1	-7%	Non-toxic	-34%	> 10 µM	-18%	-40%	> 10 µM	-9%	> 10 µM	> 10 µM	> 10 µM	-18%	> 10 µM
COc1ccc(OC)c([C@@H]2C[C@H]3[C@@H]4CC=C5C[C@@H](O)CC[C@]5(C)[C@H]4CC[C@]3(C)[C@H]2C(C)=O)c1	5%	Non-toxic	0%	> 10 µM	2%	6%	> 10 µM	10%	> 10 µM	> 10 µM	> 10 µM	7%	> 10 µM
COc1ccc(OC)c([C@@H]2C[C@H]3[C@@H]4CC=C5C[C@@H](O[C@@H]6O[C@H](CO[C@H]7O[C@H](CO)[C@@H](O)[C@H](O)[C@H]7O)[C@@H](O)[C@H](O)[C@H]6O)CC[C@]5(C)[C@H]4CC[C@]3(C)[C@H]2[C@H](C)O[C@@H]2O[C@H](CO[C@H]3O[C@H](CO)[C@@H](O)[C@H](O)[C@H]3O)[C@@H](O)[C@H](O)[C@H]2O)c1	8%	Non-toxic	9%	> 10 µM	-14%	0%	> 10 µM	10%	> 10 µM	> 10 µM	> 10 µM	-9%	> 10 µM
COc1ccc(OC)c([C@@H]2C[C@H]3[C@@H]4CC=C5C[C@@H](O[C@H]6O[C@@H](C)[C@@H](O)[C@@H](O)[C@@H]6O)CC[C@]5(C)[C@H]4CC[C@]3(C)[C@H]2C(C)=O)c1	-23%	Non-toxic	-8%	> 10 µM	-25%	-8%	> 10 µM	-15%	> 10 µM	> 10 µM	> 10 µM	-38%	> 10 µM
COc1ccc(OC)c([C@@H]2C[C@H]3[C@@H]4CC=C5C[C@@H](O[C@H]6O[C@H](CO)[C@@H](O[C@@H]7O[C@H](CO)[C@H](O)[C@H](O)[C@H]7O)[C@H](O)[C@H]6O)CC[C@]5(C)[C@H]4CC[C@]3(C)[C@H]2C(C)=O)c1	-51%	Non-toxic	8%	> 10 µM	-29%	-5%	> 10 µM	-34%	> 10 µM	> 10 µM	> 10 µM	-31%	> 10 µM
COc1ccc(OC)c([C@@H]2C[C@H]3[C@@H]4CC=C5C[C@@H](O)CC[C@]5(C)[C@H]4CC[C@]3(C)[C@H]2[C@H](C)O)c1	–	Non-toxic	–	> 10 µM	–	–	> 10 µM	–	> 10 µM	> 10 µM	> 10 µM	–	> 10 µM
COc1ccc(OC)c([C@@H]2C[C@H]3[C@@H]4CC=C5C[C@@H](O[C@@H]6O[C@H](CO)[C@@H](O[C@@H]7O[C@H](CO)[C@@H](O)[C@H](O)[C@H]7O)[C@H](O)[C@H]6O)CC[C@]5(C)[C@H]4CC[C@]3(C)[C@H]2[C@H](C)O[C@@H]2O[C@H](CO)[C@@H](O[C@@H]3O[C@H](CO)[C@@H](O)[C@H](O)[C@H]3O)[C@H](O)[C@H]2O)c1	9%	Non-toxic	4%	> 10 µM	-8%	3%	> 10 µM	-17%	> 10 µM	> 10 µM	> 10 µM	4%	> 10 µM
COc1ccc(OC)c([C@@H]2C[C@H]3[C@@H]4CC=C5C[C@@H](O[C@H]6O[C@H](CO)[C@@H](O[C@@H]7O[C@H](CO)[C@H](O)[C@H](O)[C@H]7O)[C@H](O)[C@H]6O)CC[C@]5(C)[C@H]4CC[C@]3(C)[C@H]2[C@H](C)O[C@H]2O[C@H](CO)[C@@H](O[C@@H]3O[C@H](CO)[C@H](O)[C@H](O)[C@H]3O)[C@H](O)[C@H]2O)c1	14%	Non-toxic	-26%	> 10 µM	-12%	-12%	> 10 µM	15%	> 10 µM	> 10 µM	> 10 µM	-13%	> 10 µM
COc1ccc(OC)c([C@@H]2C[C@H]3[C@@H]4CC=C5C[C@@H](O[C@H]6O[C@H](CO)[C@@H](O[C@H]7O[C@H](CO)[C@@H](O)[C@H](O)[C@H]7O)[C@H](O)[C@H]6O)CC[C@]5(C)[C@H]4CC[C@]3(C)[C@H]2C(C)=O)c1	-5%	Non-toxic	10%	> 10 µM	2%	5%	> 10 µM	-5%	> 10 µM	> 10 µM	> 10 µM	-8%	> 10 µM
